Sampled rows, rich in hits. Any-hit rate of the full collection: about 4.3%.
ALR inh: inhibitors of human sulfhydryl oxidase ALR; P55789; purified ALR, DTT oxidation, H2O2 HRP-luminol luminescence; inhibition, % (concentration not given with the values); 290,000 compounds, 3.8% hits; AID 485317;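 active = mean replicate inhibition above about 79%, with every replicate also reaching it, limit read from the data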
Target sequence (P55789 whole entry, looked up): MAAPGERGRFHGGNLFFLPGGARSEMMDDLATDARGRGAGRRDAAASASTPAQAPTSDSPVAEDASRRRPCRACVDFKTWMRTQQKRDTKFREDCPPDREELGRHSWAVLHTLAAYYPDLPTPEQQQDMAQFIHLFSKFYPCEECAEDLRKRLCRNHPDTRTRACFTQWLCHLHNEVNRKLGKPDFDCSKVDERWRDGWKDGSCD
Rtt109 HAT inh: blocks Candida albicans Rtt109/Vps75 acetyltransferase activity; Q5AAJ8; purified Rtt109/Vps75, ThioGlo CoA-SH fluorescence, 4 h; 330,000 compounds, 0.16% hits; inhibition, % at 34.9 µM;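 active = inhibition of at least 50% in every replicate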
Target sequence (Q5AAJ8 whole entry, looked up): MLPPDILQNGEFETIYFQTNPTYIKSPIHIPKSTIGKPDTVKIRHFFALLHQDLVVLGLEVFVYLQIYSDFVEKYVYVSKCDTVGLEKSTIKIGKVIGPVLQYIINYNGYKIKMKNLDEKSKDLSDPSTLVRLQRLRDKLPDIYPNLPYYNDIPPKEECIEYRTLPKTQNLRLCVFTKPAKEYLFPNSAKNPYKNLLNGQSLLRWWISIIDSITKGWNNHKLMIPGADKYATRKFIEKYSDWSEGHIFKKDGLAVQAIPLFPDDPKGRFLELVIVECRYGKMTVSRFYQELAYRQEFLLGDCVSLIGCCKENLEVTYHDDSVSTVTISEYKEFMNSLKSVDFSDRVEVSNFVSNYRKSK
CAL PDZ FP-1: inhibitors of human CAL PDZ peptide binding. Q9HD26. purified CAL PDZ, TMR-peptide fluorescence polarization, 1 h. inhibition, % at 20 µM. 330,000 compounds, 0.02% hits. AID 504414;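 active = highest replicate inhibition of at least 40%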;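 also: plate controls were DMSO neutral control wells for no effect and unlabeled competitor peptide control wells for full effect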
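material = purified tagged CAL PDZ domain construct (CerCALP) | buffer or medium = sodium phosphate/NaCl buffer pH 7.4 with TCEP, IgG, Thesit | reagent = TMR-labelled reporter peptide T*-PRC34 bound in PDZ groove | incubation = 1 h room-temperature incubation prior to read | measured by = fluorescence polarization (mP) | evaluation = percent inhibition from loss of millipolarization | control set = unlabelled peptide and DMSO controls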
Dyrk1A ADPGlo: inhibitors of rat Dyrk1A kinase; Q63470; ADP-Glo luminescence, NFATc1 peptide; inhibition, % at 12.5 µM; 310,000 compounds, 0.43% hits; in the data active = inhibition above about 50%;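 also: plate controls were vehicle with enzyme for no effect and no enzyme for full effect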
CAL PDZ FP-2: blocks peptide binding to the human CAL PDZ domain; 300,000 compounds, 0.92% hits; purified CAL PDZ, TMR-peptide fluorescence polarization, 1 h; Q9HD26; inhibition, % at 24.9 µM; AID 602252;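 active = mean inhibition of at least 30% with at least half of replicates also reaching 30%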;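 also: 0% = DMSO neutral control and 100% = excess unlabeled competitor peptide PRC23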
Active calls of the source: *; ? = inconclusive; . = no result shown.

SMILES	ALR inh	Rtt109 HAT inh	CAL PDZ FP-1	Dyrk1A ADPGlo	CAL PDZ FP-2
CCOC(=O)Cc1csc(NC(=O)/C=C/c2ccc(OC)cc2)n1	-4	.	-3	9	32*
Cc1cc(CN(C)C(=O)C2CCC(=O)N(CCc3ccccc3)C2)n[nH]1 (stereo not drawn)	-4	-4	-2	-4	35*
Cc1ccc(OCC(=O)OC(C)C(=O)NC2CCCCC2C)cc1C (stereo not drawn)	-4	10	-1	0	-3
O=C(CN(Cc1ccccc1)C(=O)CCC(=O)Nc1nccs1)NCc1ccc(F)cc1	-3	-22	-2	-3	-5
Cc1ccc(-c2nc(-c3ccc(Cl)cc3)sc2CC(=O)O)c(C)c1	99*	6	-2	-4	4
CCN(CC)CCNC(=O)c1cccc(NC(=O)C(=O)c2cc(Br)ccc2NC(C)=O)c1	.	10	-3	5	0
O=C(O)c1ccc(S(=O)(=O)Nc2ccc(O)c(Sc3nc4ccccc4s3)c2)cc1	100*	11	-3	-1	-4
S=c1[nH]c2cc(-c3ccccc3)ccc2o1	71	-16	0	-4	-1
CC(C)CCc1c(O)nc(SCC(=O)N2CCCCCC2)[nH]c1=O	87*	-72	-4	-9	-2
Cc1oc(-c2ccccc2F)nc1CS(=O)CC(=O)NC1CC1 (stereo not drawn)	99*	8	-1	4	-2
COc1ccc(NC2CCCN(C(=O)CCC(=O)c3ccc(F)cc3)C2)cc1 (stereo not drawn)	99*	2	1	.	.
O=C(c1ccccn1)N1CCCC(N2CCN(c3ccccc3)CC2)C1 (stereo not drawn)	69	-10	0	2	0
O=C(O)c1cn2c3c(ccc(Cl)c3c1=O)OCC2	4	14	-1	14	-1
O=C(NCC(c1ccco1)N1CCCCC1)C(c1ccccc1)c1ccccc1 (stereo not drawn)	94*	-4	0	-2	-1
COc1cccc(N2CCN(c3ccc4nnc(CCC(=O)Nc5ccccc5OC)n4n3)CC2)c1	80*	14	0	-2	2
COc1cc(NS(=O)(=O)c2ccc(NC(=O)CSC3=NCCS3)cc2)nc(OC)n1	99*	.	.	.	.
Cc1cc2n(n1)C(c1ccc3c(c1)OCO3)Nc1c(C)cccc1-2 (stereo not drawn)	98*	1	-2	3	-1
CCOC(=O)Cc1csc(NC(=O)NC2(C(F)(F)F)Oc3cc(Cl)c(Cl)cc3O2)n1	98*	-6	.	22	-2
CCN(CC)S(=O)(=O)c1cccc(C(=O)NCCc2ccccc2)c1	19	15	-3	.	-3
O=C(NCCN1CCCc2ccccc21)C1CCC(=O)N(CCc2ccccc2)C1 (stereo not drawn)	86*	-5	0	-5	-2
Cc1[nH]c2ccc(-c3n[nH]c(=S)n3C)cc2c1C	98*	-2	1	0	-1
COC(=O)c1[nH]c2ccccc2c1Sc1ccccc1	-5	3	0	1	-4
O/N=C(/CCc1ccccc1)c1ccc2c(c1)OCCO2	.	8	0	14	-2
Cc1cccc(/C=C2/S/C(=N/N=C3\CC4CCC3(C)C4(C)C)NC2=O)c1 (stereo not drawn)	2	4	0	5	15
CCCCc1cc(=O)oc2cc(OCc3nn[nH]n3)ccc12	2	-3	2	.	0
SMILES	ALR inh	Rtt109 HAT inh	CAL PDZ FP-1	Dyrk1A ADPGlo	CAL PDZ FP-2
Cc1ccc(C)c(CNS(=O)(=O)c2c(C)[nH]c(C)c2C(=O)N2CCCCC2)c1	0	11	0	0	.
CC1=C(C(=O)Nc2ccccc2)C(c2cccnc2)n2ncnc2N1 (stereo not drawn)	9	27	-1	-4	-2
O=C(COc1ccc2c(c1)OCO2)Nc1nccs1	.	0	0	3	53*
CC(=O)Nc1ccc(S(=O)(=O)NC(C)C(=O)NC(C)c2ccccc2)cc1 (stereo not drawn)	99*	?	-1	2	3
O=C(CCl)NN1C(=O)NC(c2ccccc2)(c2ccccc2)C1=O	0	0	-1	1	-5
Cc1ccc(Nc2nc(CSc3n[nH]c(N)n3)cs2)cc1	98*	-1	0	-11	0
O=C(Nc1cccc(F)c1)c1ccco1	4	4	54*	.	1
S=c1[nH]nc(Cc2noc3ccccc23)n1-c1ccc(Cl)cc1	92*	-1	-1	0	18
Cn1c(N)c(C(=O)COC(=O)CNS(=O)(=O)c2cccc(Cl)c2)c(=O)n(C)c1=O	.	5	-1	-4	0
COc1cccc(C(=O)NN/C(C)=C/C(=O)C(F)(F)C(F)(F)C(F)(F)F)c1	6	-3	-1	-7	.
O=C(O)c1ccc(N2N=C(c3ccccc3)CC2c2ccccc2)cc1 (stereo not drawn)	92*	-301	10	-6	-4
O=C1N(Cc2cccc(Cl)c2)C[C@@H]2C[C@@H](c3ccc4nonc4c3)N3CCC[C@@]123	-5	6	-18	3	.
COc1ccc(OCCCC(=O)Nc2cc(S(=O)(=O)N3CCCCC3)ccc2C)cc1	-8	3	-2	4	-2
CCCC(=O)Nc1ccc(NCc2ccc(C)s2)cc1	91*	4	0	8	.
Cc1ccc(CSc2n[nH]c(N)n2)cc1	0	-8	3	.	-4
COc1ccc(OCC(=O)Nc2ccc(N3CCOCC3)cc2)cc1	-15	3	-1	6	2
Cc1ccccc1N1CCN(Cc2c[nH]c3ccccc23)CC1	40	8	-2	.	0
O=C(CN1CCN(S(=O)(=O)c2ccc3c(c2)OCCO3)CC1)Nc1cccc(F)c1	.	2	-3	-2	-2
Cc1c(C(=O)O)cccc1-c1ccc(/C=N/Nc2ccc(Br)cc2)o1	100*	14	2	9	-14
CC(C)OCCCNS(=O)(=O)c1ccc2c(c1)oc(=O)n2C	99*	-5	0	0	-6
CCn1cnc2cc(NCc3cccc(OC)c3O)ccc21	94*	31	-3	-3	-4
CCN(CC)C(=O)C(=O)c1cccn1-c1cccc(OC)c1C#N	-8	.	-1	1	-1
COCCn1c(=S)[nH]c2ccc(N(C)C)cc2c1=O	97*	-2	-1	-3	-2
COc1nccnc1NS(=O)(=O)c1ccc(NC(=S)NC(=O)/C=C/c2ccccc2)cc1	3	3	-2	-1	-3
O=Nc1ccc(NOC(=O)c2ccccc2Br)cc1	60	1	0	20	1
COc1ccc(S(=O)(=O)N(C)C[C@H]2Oc3c(NC(=O)Nc4c(C)noc4C)cccc3C(=O)N([C@H](C)CO)C[C@@H]2C)cc1	6	-2	-2	-9	-4
Cc1c2c(nc3nc4ccccc4n13)CC(C)(C)CC2=O	-10	-4	2	1	3
